We go through 21 compounds from ChEMBL document CHEMBL1144859, “Synthesis and evaluation of homodimeric GnRHR antagonists having a rigid bis-propargylated benzene core” (Bioorg Med Chem, 2008).

pIC50, pKi: −log10 of the molar value.

For data set [1], the target named is T1, Gonadotropin-releasing hormone receptor (Homo sapiens) (UniProt P30968).
T1 sequence (whole entry): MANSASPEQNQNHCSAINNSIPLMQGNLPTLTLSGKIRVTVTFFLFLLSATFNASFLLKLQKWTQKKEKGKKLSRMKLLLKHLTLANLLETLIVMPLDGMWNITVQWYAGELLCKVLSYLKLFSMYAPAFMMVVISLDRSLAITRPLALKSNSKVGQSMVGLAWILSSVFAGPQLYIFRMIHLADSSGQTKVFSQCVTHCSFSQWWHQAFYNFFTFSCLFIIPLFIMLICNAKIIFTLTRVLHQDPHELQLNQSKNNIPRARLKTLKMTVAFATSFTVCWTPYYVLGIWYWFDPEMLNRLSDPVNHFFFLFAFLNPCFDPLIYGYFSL
Kind of data set: Antagonist activity at human recombinant GnRHR expressed in CHOK1 cells assessed as reduction in luminescence signal at 10 uM by luciferase reporter gene assay. Conditions: CHO-K1. It is filed as functional, cell-based. The gist of the method: (§1)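 CHO-K1 cells stably expressing human GnRHR plus NFAT-luciferase reporter, grown in DMEM/10% FBS with geneticin, harvested and suspended in DMEM with insulin, apo-transferrin and 3% DMSO (7500 cells/well). Compounds (10 μM to 0.3 nM final, half-log) preincubated 30 min, then GnRH 3 nM final (EC80) for 4 h; luciferase substrate added, 1 h at room temperature in the dark; luminescence read.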
In general terms: In a reporter assay the amount or activity of a reporter protein is the signal.

In data set [2] the target is T2, Gonadotropin-releasing hormone receptor (Homo sapiens, UniProt P30968).
T2 sequence (P30968 whole entry): T1 sequence (whole entry)
Kind of data set: Displacement of [125I]triptorelin from human GnRHR expressed in CHO cells. The format is cell-based. The gist of the method: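 Membranes from CHO cells stably expressing human GnRHR (20 μg protein) in 50 mM Tris-HCl pH 7.4, 2 mM MgCl2, 0.1% BSA, with 30,000 cpm [125I]triptorelin and five competitor concentrations, 45 min at 22 °C. Nonspecific binding was set with 1 μM ganirelix. Samples were filtered on PEI-soaked GF/B and counted by gamma counter.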

For data set [3], the target named is T1, Gonadotropin-releasing hormone receptor (Homo sapiens). Kind of data set: Antagonist activity at human recombinant GnRHR expressed in CHOK1 cells assessed as reduction in luminescence signal at 3 uM by luciferase reporter gene assay. It is filed as functional, cell-based. Conditions: CHO-K1. The method, boiled down:
as §1

The target in data set [4] is T2, Gonadotropin-releasing hormone receptor. Kind of data set: Antagonist activity at human recombinant GnRHR expressed in CHOK1 cells assessed as reduction in luminescence signal by luciferase reporter gene assay. It is filed as functional, cell-based, CHO-K1. The method, boiled down: as §1
Data set [5] is described as follows: Cytotoxicity against human GnRHR expressing CHO cells assessed as cell viability at 10 uM after 4 hrs. The format is cell-based, Cricetulus griseus. Conditions: chinese hamster, read-out: Activity. The gist of the method: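 CHO cells with human GnRHR and luciferase reporter, plated in assay medium with or without 10 μM compound, 4 h at 37 °C. Cells were then trypsinised and suspended in PBS, mixed 1:1 with 0.8% trypan blue, and live cells were counted by hemocytometer.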

A word on the pKi: it is −log10 of the Ki, conventionally taken in molar units. Lower therefore signals a large Ki. `CCNC(=O)Nc1ccc(-c2nc3n(Cc4c(F)cccc4F)cc(C(=O)OCC)c(=O)n3c2CN(CC(=O)N[C@H](C(=O)NCC#Cc2cccc(C#CCNC(=O)[C@@H](NC(=O)CN(Cc3ccccc3)Cc3c(-c4ccc(NC(=O)NCC)cc4)nc4n(Cc5c(F)cccc5F)cc(C(=O)OCC)c(=O)n34)C(C)C)c2)C(C)C)Cc2ccccc2)cc1`: the Efficacy in data set [1] came out at 43%; in data set [3] it was 28%. In data set [2], this compound showed a pKi of 5.66.

The pIC50 is −log10 of the IC50, conventionally taken in molar units. Turning to `CCNC(=O)Nc1ccc(-c2nc3n(Cc4c(F)cccc4F)cc(C(=O)OCC)c(=O)n3c2CN(CC(=O)N2CCC[C@H]2C(=O)NCC#Cc2ccccc2)Cc2ccccc2)cc1`, the figures for the Efficacy in data set [1] and in data set [3] were 89% and 87%, respectively. Besides, in data set [2], the pKi is 6.59. Further, the negative logarithm of the IC50 (pIC50) in data set [4] was 6.25.

As for `CCNC(=O)Nc1ccc(-c2nc3n(Cc4c(F)cccc4F)cc(C(=O)OCC)c(=O)n3c2CN(CC(=O)N2CCC(C(=O)NCC#Cc3ccc(C#CCNC(=O)C4CCN(C(=O)CN(Cc5ccccc5)Cc5c(-c6ccc(NC(=O)NCC)cc6)nc6n(Cc7c(F)cccc7F)cc(C(=O)OCC)c(=O)n56)CC4)cc3)CC2)Cc2ccccc2)cc1`, the Efficacy in data set [1] was 48%; in data set [3], 35%. In addition, the pKi in data set [2] was 6.29.

As for `CCNC(=O)Nc1ccc(-c2nc3n(Cc4c(F)cccc4F)cc(C(=O)OCC)c(=O)n3c2CN(CC(=O)N[C@@H](C)C(=O)NCC#Cc2ccc(C#CCNC(=O)[C@H](C)NC(=O)CN(Cc3ccccc3)Cc3c(-c4ccc(NC(=O)NCC)cc4)nc4n(Cc5c(F)cccc5F)cc(C(=O)OCC)c(=O)n34)cc2)Cc2ccccc2)cc1`, the Efficacy was determined as 52% in data set [1] and 42% in data set [3]. In data set [2], this compound gave a pKi of 6.32.

As for `CCNC(=O)Nc1ccc(-c2nc3n(Cc4c(F)cccc4F)cc(C(=O)OCC)c(=O)n3c2CN(CC(=O)NCCCC(=O)NCC#Cc2ccccc2)Cc2ccccc2)cc1`, the Efficacy in data set [1] turned out to be 96%; in data set [3], 97%. The compound further showed a pKi in data set [2] of 6.24. In data set [4], the pIC50 was 6.17. In data set [5], the viability at 4 h, 10 µM is 95%.

Turning to `CCNC(=O)Nc1ccc(-c2nc3n(Cc4c(F)cccc4F)cc(C(=O)OCC)c(=O)n3c2CN(CC(=O)N2CCC[C@H]2C(=O)NCC#Cc2ccc(C#CCNC(=O)[C@@H]3CCCN3C(=O)CN(Cc3ccccc3)Cc3c(-c4ccc(NC(=O)NCC)cc4)nc4n(Cc5c(F)cccc5F)cc(C(=O)OCC)c(=O)n34)cc2)Cc2ccccc2)cc1`, the Efficacy in data set [1] came out at 65%; in data set [3] it was 46%. Moreover, the pKi in data set [2] was 6.13.

With `CCNC(=O)Nc1ccc(-c2nc3n(Cc4c(F)cccc4F)cc(C(=O)OCC)c(=O)n3c2CN(CC(=O)NCC(=O)NCC#Cc2cccc(C#CCNC(=O)CNC(=O)CN(Cc3ccccc3)Cc3c(-c4ccc(NC(=O)NCC)cc4)nc4n(Cc5c(F)cccc5F)cc(C(=O)OCC)c(=O)n34)c2)Cc2ccccc2)cc1`, the Efficacy in data set [1] was found to be 9%; in data set [3], 20%. For the same compound, in data set [2], the pKi is 5.96.

With `CCNC(=O)Nc1ccc(-c2nc3n(Cc4c(F)cccc4F)cc(C(=O)OCC)c(=O)n3c2CN(CC(=O)N2CCC(C(=O)NCC#Cc3cccc(C#CCNC(=O)C4CCN(C(=O)CN(Cc5ccccc5)Cc5c(-c6ccc(NC(=O)NCC)cc6)nc6n(Cc7c(F)cccc7F)cc(C(=O)OCC)c(=O)n56)CC4)c3)CC2)Cc2ccccc2)cc1`, the Efficacy in data set [1] was 86%; in data set [3], 68%. This compound gave a pKi in data set [2] of 6.40.

Regarding `CCNC(=O)Nc1ccc(-c2nc3n(Cc4c(F)cccc4F)cc(C(=O)OCC)c(=O)n3c2CN(CC(=O)N[C@@H](C)C(=O)NCC#Cc2ccccc2)Cc2ccccc2)cc1`, the Efficacy in data set [1] was 61%; in data set [3], 63%. In addition, the pKi in data set [2] was 5.80. The pIC50 in data set [4] is 5.96.

Consider `CCNC(=O)Nc1ccc(-c2nc3n(Cc4c(F)cccc4F)cc(C(=O)OCC)c(=O)n3c2CN(CC(=O)N2CCC(C(=O)NCC#Cc3ccccc3)CC2)Cc2ccccc2)cc1`, for which the Efficacy in data set [1] amounted to 82%; in data set [3], 83%. Besides, the pKi in data set [2] was 6.85. The pIC50 in data set [4] is 6.34.

On to `CCNC(=O)Nc1ccc(-c2nc3n(Cc4c(F)cccc4F)cc(C(=O)OCC)c(=O)n3c2CN(CC(=O)NCCCC(=O)NCC#Cc2ccc(C#CCNC(=O)CCCNC(=O)CN(Cc3ccccc3)Cc3c(-c4ccc(NC(=O)NCC)cc4)nc4n(Cc5c(F)cccc5F)cc(C(=O)OCC)c(=O)n34)cc2)Cc2ccccc2)cc1`, for which the Efficacy in data set [1] was determined as 85%; in data set [3], 68%. Also, the pKi in data set [2] is 6.22. Also, in data set [5], the viability at 4 h, 10 µM came to 95%.

For the compound `CCNC(=O)Nc1ccc(-c2nc3n(Cc4c(F)cccc4F)cc(C(=O)OCC)c(=O)n3c2CN(CC(=O)NCCCCCC(=O)NCC#Cc2ccc(C#CCNC(=O)CCCCCNC(=O)CN(Cc3ccccc3)Cc3c(-c4ccc(NC(=O)NCC)cc4)nc4n(Cc5c(F)cccc5F)cc(C(=O)OCC)c(=O)n34)cc2)Cc2ccccc2)cc1`, the Efficacy amounted to 67% in data set [1] and 54% in data set [3]. Also, the pKi in data set [2] was 6.21.

Turning to `CCNC(=O)Nc1ccc(-c2nc3n(Cc4c(F)cccc4F)cc(C(=O)OCC)c(=O)n3c2CN(CC(=O)NCC(=O)NCC#Cc2ccc(C#CCNC(=O)CNC(=O)CN(Cc3ccccc3)Cc3c(-c4ccc(NC(=O)NCC)cc4)nc4n(Cc5c(F)cccc5F)cc(C(=O)OCC)c(=O)n34)cc2)Cc2ccccc2)cc1`, the Efficacy in data set [1] was found to be 59%; in data set [3], 34%. The pKi in data set [2] was 6.28.

With `CCNC(=O)Nc1ccc(-c2nc3n(Cc4c(F)cccc4F)cc(C(=O)OCC)c(=O)n3c2CN(CC(=O)NCCCC(=O)NCC#Cc2cccc(C#CCNC(=O)CCCNC(=O)CN(Cc3ccccc3)Cc3c(-c4ccc(NC(=O)NCC)cc4)nc4n(Cc5c(F)cccc5F)cc(C(=O)OCC)c(=O)n34)c2)Cc2ccccc2)cc1`, the Efficacy in data set [1] was found to be 57%; in data set [3], 40%. In data set [2], this compound had a pKi of 6.09.

For `CCNC(=O)Nc1ccc(-c2nc3n(Cc4c(F)cccc4F)cc(C(=O)OCC)c(=O)n3c2CN(CC(=O)NCC(=O)NCC#Cc2ccccc2)Cc2ccccc2)cc1`, the Efficacy in data set [1] was 95%; in data set [3], 92%. For the same compound, the pKi in data set [2] is 6.77. Moreover, in data set [4], the pIC50 was 6.34.

Regarding `CCNC(=O)Nc1ccc(-c2nc3n(Cc4c(F)cccc4F)cc(C(=O)OCC)c(=O)n3c2CN(CC(=O)N[C@H](C(=O)NCC#Cc2ccccc2)C(C)C)Cc2ccccc2)cc1`, the Efficacy is 60% in data set [1] and 64% in data set [3]. Also, in data set [2], the pKi was 6.11. Besides, in data set [4], the pIC50 was 6.28.

In the case of `CCNC(=O)Nc1ccc(-c2nc3n(Cc4c(F)cccc4F)cc(C(=O)OCC)c(=O)n3c2CN(CC(=O)N[C@@H](C)C(=O)NCC#Cc2cccc(C#CCNC(=O)[C@H](C)NC(=O)CN(Cc3ccccc3)Cc3c(-c4ccc(NC(=O)NCC)cc4)nc4n(Cc5c(F)cccc5F)cc(C(=O)OCC)c(=O)n34)c2)Cc2ccccc2)cc1`, the Efficacy in data set [1] is 14%; in data set [3] it was 18%. Besides, the pKi in data set [2] is 5.28.

As for `CCNC(=O)Nc1ccc(-c2nc3n(Cc4c(F)cccc4F)cc(C(=O)OCC)c(=O)n3c2CN(CC(=O)NCCCCCC(=O)NCC#Cc2cccc(C#CCNC(=O)CCCCCNC(=O)CN(Cc3ccccc3)Cc3c(-c4ccc(NC(=O)NCC)cc4)nc4n(Cc5c(F)cccc5F)cc(C(=O)OCC)c(=O)n34)c2)Cc2ccccc2)cc1`, the Efficacy came out at 58% in data set [1] and 44% in data set [3]. The compound further gave a pKi in data set [2] of 6.03.

Consider `CCNC(=O)Nc1ccc(-c2nc3n(Cc4c(F)cccc4F)cc(C(=O)OCC)c(=O)n3c2CN(CC(=O)N2CCC[C@H]2C(=O)NCC#Cc2cccc(C#CCNC(=O)[C@@H]3CCCN3C(=O)CN(Cc3ccccc3)Cc3c(-c4ccc(NC(=O)NCC)cc4)nc4n(Cc5c(F)cccc5F)cc(C(=O)OCC)c(=O)n34)c2)Cc2ccccc2)cc1`, for which the Efficacy in data set [1] is 67%; in data set [3] it was 31%. Further, the pKi in data set [2] is 6.03.

In the case of `CCNC(=O)Nc1ccc(-c2nc3n(Cc4c(F)cccc4F)cc(C(=O)OCC)c(=O)n3c2CN(CC(=O)NCCCCCC(=O)NCC#Cc2ccccc2)Cc2ccccc2)cc1`, the Efficacy in data set [1] worked out at 99%; in data set [3] it was 97%. Further, the pKi in data set [2] is 6.42. In addition, the pIC50 in data set [4] is 6.36.

As to `CCNC(=O)Nc1ccc(-c2nc3n(Cc4c(F)cccc4F)cc(C(=O)OCC)c(=O)n3c2CN(CC(=O)N[C@H](C(=O)NCC#Cc2ccc(C#CCNC(=O)[C@@H](NC(=O)CN(Cc3ccccc3)Cc3c(-c4ccc(NC(=O)NCC)cc4)nc4n(Cc5c(F)cccc5F)cc(C(=O)OCC)c(=O)n34)C(C)C)cc2)C(C)C)Cc2ccccc2)cc1`, the Efficacy in data set [1] turned out to be 34%; in data set [3], 31%. This compound showed a pKi in data set [2] of 6.14.
